ChEMBL document CHEMBL3868630, “Synthesis, anti-proliferative activity, SAR study, and preliminary in vivo toxicity study of substituted N,N'-bis(arylmethyl)benzimidazolium salts against a panel of non-small cell lung cancer cell lines” (Bioorg Med Chem, 2017)

How the values were obtained:
[1] = Growth inhibition of human A549 cells after 48 hrs by SRB assay; format: functional; conditions: A549, 48 h
[2] = Cytotoxicity against human NCI-H460 cells assessed as decrease in cell viability after 72 hrs by MTT assay; format: functional, cell-based; conditions: NCI-H460, 72 h
Summary of the method: (§1)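 Cells kept in RPMI 1640 with 10% FBS at 37 °C, 5% CO2, passaged every 2-3 days; seeded at 5,000-7,000 cells/well and left 24 h. Compounds dissolved in 1% DMSO, diluted in fresh medium to 1, 4, 16 and 32 µM, added in sextuplicate; 72 h exposure. MTT added for 3-4 h, medium removed, DMSO added for 15 min at 37 °C, OD read at 540 nm.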

[3] = Cytotoxicity against human NCI-H1975 cells assessed as decrease in cell viability after 72 hrs by MTT assay; format: functional, cell-based; conditions: NCI-H1975, 72 h; summary of the method: as §1
[4] = Cytotoxicity against human HCC827 cells assessed as decrease in cell viability after 72 hrs by MTT assay; format: functional, cell-based; conditions: HCC827, 72 h; summary of the method: as §1
[5] = Cytotoxicity against human A549 cells assessed as decrease in cell viability after 72 hrs by MTT assay; format: functional, cell-based; conditions: A549, 72 h; summary of the method: as §1
[6] = Cytotoxicity against human NCI-H226 cells assessed as cell growth at 10 uM after 48 hrs by SRB assay relative to control; format: functional; conditions: NCI-H226, 48 h, read-out: Activity
[7] = Cytotoxicity against human HOP92 cells assessed as cell growth at 10 uM after 48 hrs by SRB assay relative to control; format: functional; conditions: HOP-92, 48 h, read-out: Activity
[8] = Cytotoxicity against human A549 cells assessed as cell growth at 10 uM after 48 hrs by SRB assay relative to control; format: functional; conditions: A549, 48 h, read-out: Activity
[9] = Cytotoxicity against human EKVX cells assessed as cell growth at 10 uM after 48 hrs by SRB assay relative to control; format: functional; conditions: read-out: Activity
[10] = Cytotoxicity against human HOP62 cells assessed as cell growth at 10 uM after 48 hrs by SRB assay relative to control; format: functional; conditions: HOP-62, 48 h, read-out: Activity
[11] = Cytotoxicity against human NCI-H23 cells assessed as cell growth at 10 uM after 48 hrs by SRB assay relative to control; format: functional; conditions: NCI-H23, 48 h, read-out: Activity
[12] = Cytotoxicity against human NCI-H322M cells assessed as cell growth at 10 uM after 48 hrs by SRB assay relative to control; format: functional; conditions: read-out: Activity
[13] = Cytotoxicity against human NCI-H460 cells assessed as cell growth at 10 uM after 48 hrs by SRB assay relative to control; format: functional; conditions: NCI-H460, 48 h, read-out: Activity
[14] = Cytotoxicity against human NCI-H522 cells assessed as cell growth at 10 uM after 48 hrs by SRB assay relative to control; format: functional; conditions: NCI-H522, 48 h, read-out: Activity
[15] = Growth inhibition of human EKVX cells after 48 hrs by SRB assay; format: functional
[16] = Growth inhibition of human HOP62 cells after 48 hrs by SRB assay; format: functional; conditions: HOP-62, 48 h
[17] = Growth inhibition of human HOP92 cells after 48 hrs by SRB assay; format: functional; conditions: HOP-92, 48 h
[18] = Growth inhibition of human NCI-H226 cells after 48 hrs by SRB assay; format: functional; conditions: NCI-H226, 48 h
[19] = Growth inhibition of human NCI-H23 cells after 48 hrs by SRB assay; format: functional; conditions: NCI-H23, 48 h
[20] = Growth inhibition of human NCI-H322M cells after 48 hrs by SRB assay; format: functional
[21] = Growth inhibition of human NCI-H460 cells after 48 hrs by SRB assay; format: functional; conditions: NCI-H460, 48 h
[22] = Growth inhibition of human NCI-H522 cells after 48 hrs by SRB assay; format: functional; conditions: NCI-H522, 48 h
[23] = system: Mus musculus; assay: Toxicity in C57BL/6 mouse assessed as weight loss at 20 mg/kg, ip measured on day 2; format: organism-based; conditions: in vivo
Summary of the method: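 Male C57BL/6 mice, 8 weeks old, 3 per cage, 12 h light/dark, food and water ad libitum, acclimated 5 days. Single IP dose on day 0 of 100 µL of 4 mg/mL in 20% 2-HPβCD in sterile PBS (~20 mg/kg assuming 20 g mice). Vehicle controls got 100 µL 20% 2-HPβCD/PBS IP on days 0, 7, 14, 21, 25. Weighed and monitored daily.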

[24] = system: Mus musculus; assay: Toxicity in C57BL/6 mouse assessed as increase in body mass at 20 mg/kg, ip measured after 16 days; format: organism-based; conditions: in vivo, 384 h
Summary of the method: (§2)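 Male C57BL/6 mice, eight weeks old, housed three per cage on a 12 h light/dark cycle with food and water ad libitum, acclimated 5 days. Single IP injection on day 0 of 100 µL of a 4 mg/mL solution (0.4 mg, ~20 mg/kg assuming 20 g mice) in 20% 2-HPβCD sterile PBS. Vehicle controls were injected on days 0, 7, 14, 21 and 25. Mice were monitored and weighed daily.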

[25] = Toxicity in C57BL/6 mouse assessed as mouse survival rate at 20 mg/kg, ip measured after 16 days; format: organism-based; conditions: in vivo; summary of the method: as §2
[26] = Aqueous solubility of the compound; format: physicochemical
[27] = read-out: LC50 (the source's name)

**Q.** With `COCCOCCOCc1n(Cc2ccc3ccccc3n2)c2ccccc2[n+]1Cc1ccc2ccccc2c1.[Br-]` as the compound, how does the GI50 [1] read?
**A.** Its GI50 is 0.748 µM.

**Q.** What about the LC50 [1] of the same compound?
**A.** The LC50 was 37.1 µM.

**Q.** What about the TGI [1] of the same compound?
**A.** Its TGI is 10.6 µM.

**Q.** What about the IC50 [2] of the same compound?
**A.** The IC50 was 3 µM.

**Q.** And the IC50 [3]?
**A.** Its IC50 is less than 1 µM.

**Q.** What about the IC50 [4] of the same compound?
**A.** Its IC50 is 6 µM.

**Q.** What about the IC50 [5] of the same compound?
**A.** The IC50 was 3 µM.

**Q.** What about the growth at 10 µM [6] of the same compound?
**A.** The growth at 10 µM was 28.1%.

**Q.** And the growth at 10 µM [7]?
**A.** Its growth at 10 µM is -18.2%.

**Q.** What about the growth at 10 µM [8] of the same compound?
**A.** The growth at 10 µM was 22.5%.

**Q.** What about the growth at 10 µM [9] of the same compound?
**A.** The growth at 10 µM was 31%.

**Q.** And the growth at 10 µM [10]?
**A.** Its growth at 10 µM is 11.7%.

**Q.** What about the growth at 10 µM [11] of the same compound?
**A.** Its growth at 10 µM is 1.03%.

**Q.** What about the growth at 10 µM [12] of the same compound?
**A.** The growth at 10 µM was 26.8%.

**Q.** What about the growth at 10 µM [13] of the same compound?
**A.** Its growth at 10 µM is 7.94%.

**Q.** What about the growth at 10 µM [14] of the same compound?
**A.** The growth at 10 µM was 0.79%.

**Q.** What about the GI50 [15] of the same compound?
**A.** Its GI50 is 1.27 µM.

**Q.** And the LC50 [15]?
**A.** The LC50 was 50.9 µM.

**Q.** And the TGI [15]?
**A.** The TGI was 10.8 µM.

**Q.** And the GI50 [16]?
**A.** Its GI50 is 0.468 µM.

**Q.** What about the TGI [16] of the same compound?
**A.** The TGI was 2.52 µM.

**Q.** And the CC50 [16, 27]?
**A.** The CC50 was 9.53 µM.

**Q.** What about the GI50 [17] of the same compound?
**A.** The GI50 was 0.207 µM.

**Q.** And the LC50 [17]?
**A.** The LC50 was 5.22 µM.

**Q.** And the TGI [17]?
**A.** The TGI was 0.718 µM.

**Q.** What about the GI50 [18] of the same compound?
**A.** The GI50 was 0.874 µM.

**Q.** And the LC50 [18]?
**A.** Its LC50 is 45.2 µM.

**Q.** What about the TGI [18] of the same compound?
**A.** The TGI was 4.83 µM.

**Q.** What about the GI50 [19] of the same compound?
**A.** Its GI50 is 0.386 µM.

**Q.** What about the LC50 [19] of the same compound?
**A.** Its LC50 is 53.5 µM.

**Q.** What about the TGI [19] of the same compound?
**A.** The TGI was 10.3 µM.

**Q.** And the GI50 [20]?
**A.** The GI50 was 1.08 µM.

**Q.** And the TGI [20]?
**A.** The TGI was 7.09 µM.

**Q.** What about the CC50 [20, 27] of the same compound?
**A.** The CC50 was 28.6 µM.

**Q.** What about the GI50 [21] of the same compound?
**A.** Its GI50 is 0.424 µM.

**Q.** And the LC50 [21]?
**A.** The LC50 was 5.7 µM.

**Q.** What about the TGI [21] of the same compound?
**A.** The TGI was 1.56 µM.

**Q.** And the GI50 [22]?
**A.** Its GI50 is 0.248 µM.

**Q.** What about the TGI [22] of the same compound?
**A.** The TGI was 0.936 µM.

**Q.** What about the CC50 [22, 27] of the same compound?
**A.** The CC50 was 4.59 µM.

**Q.** And the Activity [23]?
**A.** Its Activity is “Toxic”.

**Q.** And the Activity [24]?
**A.** Its Activity is 6%.

**Q.** What about the survival at 384 h [25] of the same compound?
**A.** The survival at 384 h was 33%.

**Q.** And the solubility [26]?
**A.** The solubility was 1.9 mg/mL.
